According to ChEMBL document CHEMBL1150419, “Structure-activity relationships of a peptide inhibitor of the human FcRn:human IgG interaction” (Bioorg Med Chem, 2008):

How the values were obtained:
[1] = molecular target: T1, IgG receptor FcRn large subunit p51 (Homo sapiens, UniProt P55899); assay: Inhibition of human IgG binding to soluble human FcRn by ELISA
Method in brief: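 Biotinylated soluble human FcRn immobilized on neutravidin plates, incubated with hIgG (3 nM, constant) and peptide at varying concentrations for 2 h at 37 °C. After washing, bound hIgG detected with peroxidase-conjugated hIgG-specific Fab fragments.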

[2] = molecular target: T1, IgG receptor FcRn large subunit p51; assay: Binding affinity to human FcRn at pH 6 by surface plasmon resonance assay
Method in brief: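 Soluble human FcRn coupled to the dextran surface of a CM5 chip; peptide dilutions flowed over the chip. The equilibrium response at each dilution was plotted against concentration and fitted to a steady-state affinity model to give Kd.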

[3] = Stability in presence of subtilisin assessed as intact peptide after 1 hr; type: ADME; details: subtilisin (protease solution); read-out: Stability
Method in brief: (§1)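 Peptide dissolved in PBS at 0.3 mg/mL and treated with a 470-fold molar excess of Subtilisin Carlsberg. The fraction of intact peptide remaining was recorded.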

[4] = Stability in presence of subtilisin assessed as intact peptide after 18 hrs; type: ADME; details: subtilisin (protease solution); read-out: Stability; method in brief: as §1

T1 sequence (P55899 whole entry, the tested form may be a part): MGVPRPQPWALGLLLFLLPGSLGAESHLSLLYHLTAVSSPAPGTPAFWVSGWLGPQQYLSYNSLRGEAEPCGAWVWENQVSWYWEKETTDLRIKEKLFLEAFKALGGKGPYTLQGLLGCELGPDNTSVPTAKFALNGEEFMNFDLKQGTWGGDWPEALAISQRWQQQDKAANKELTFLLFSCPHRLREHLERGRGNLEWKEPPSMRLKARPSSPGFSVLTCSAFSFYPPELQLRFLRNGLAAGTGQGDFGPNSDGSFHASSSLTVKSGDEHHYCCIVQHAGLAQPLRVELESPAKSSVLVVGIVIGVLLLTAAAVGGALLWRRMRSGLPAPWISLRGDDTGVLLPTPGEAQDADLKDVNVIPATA

IC50 [1] | Kd [2] | remaining at 1 h [3] | remaining at 18 h [4] | SMILES
2 µM | 0.25 µM | 5% | 0% | CC(C)C[C@H](NC(=O)CNC(=O)CNC(=O)[C@H](Cc1ccccc1)NC(=O)[C@H](Cc1cnc[nH]1)NC(=O)CNC(=O)[C@@H](NC(=O)[C@@H](NC(=O)[C@H](Cc1ccccc1)NC(=O)[C@H](CCCNC(=N)N)NC(=O)[C@@H](N)CCC(N)=O)C(C)(C)S)[C@@H](C)O)C(=O)N[C@@H](Cc1ccc(O)cc1)C(=O)N1CCC[C@H]1C(=O)N[C@@H](CS)C(=O)N[C@@H](CC(N)=O)C(=O)NCC(=O)N1CCC[C@H]1C(=O)O
39 µM | 18.3 µM | 5% | 0% | C[C@@H](O)[C@H](NC(=O)[C@@H](NC(=O)[C@H](Cc1ccccc1)NC(=O)[C@H](CCCN=C(N)N)NC(=O)[C@@H](N)CCC(N)=O)C(C)(C)S)C(=O)NCC(=O)N[C@@H](Cc1cnc[nH]1)C(=O)N[C@@H](Cc1ccccc1)C(=O)N[C@H](Cc1ccccc1)C(=O)NCC(=O)N1CCC[C@H]1C(=O)N[C@@H](Cc1ccc(O)cc1)C(=O)N1CCC[C@H]1C(=O)N[C@@H](CS)C(=O)N[C@@H](CC(N)=O)C(=O)NCC(=O)N1CCC[C@H]1C(=O)O
